# ChEMBL document CHEMBL4390676, “Discovery of Bisubstrate Inhibitors for Protein N-Terminal Methyltransferase 1” (J Med Chem, 2019)
# Active and inactive are the calls of the source. The rule behind the calls is not given here. Residues, ends and D or L forms follow the SMILES beside them. *: point of attachment. X1 = Nc1ncnc2c1ncn2[C@@H]1O[C@H](CN(CCCN2CCC[C@H]2C(=O)*)CC[C@H](N)C(=O)O)[C@@H](O)[C@H]1O
# Tests used:
# [1] = biological target: T1, N-terminal Xaa-Pro-Lys N-methyltransferase 1 (Homo sapiens, UniProt Q9BV86); test: Inhibition of recombinant human full-length His6-tagged NTMT1 (1 to 222 residues) expressed in Escherichia coli BL21-CodonPlus(DE3)-RIL competent cells using peptide substrate in presence of SAM by fluorescence assay
# T1 sequence (Q9BV86 whole entry): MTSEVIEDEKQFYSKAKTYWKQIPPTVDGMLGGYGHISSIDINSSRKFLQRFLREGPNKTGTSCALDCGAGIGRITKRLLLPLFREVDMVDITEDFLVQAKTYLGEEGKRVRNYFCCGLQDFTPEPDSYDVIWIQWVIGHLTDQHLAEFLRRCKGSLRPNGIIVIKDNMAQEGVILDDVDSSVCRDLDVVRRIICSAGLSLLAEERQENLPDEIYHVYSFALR
# In short: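 SAHH-coupled fluorescence assay that tracks SAH formation by NTMT1. SAM and peptide substrate GPKRIA are each at their Km values. IC50 is taken from dose–response curves, n = 3.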
# [2] = biological target: T2, N-terminal Xaa-Pro-Lys N-methyltransferase 1 (Homo sapiens) (UniProt Q9BV86); test: (§1) Inhibition of recombinant human full-length His6-tagged NTMT1 (1 to 222 residues) expressed in Escherichia coli BL21-CodonPlus(DE3)-RIL competent cells at 10 uM using GPKRIA as substrate preincubated for 10 mins in presence of SAM followed by substrate addition by fluorescence assay
# T2 sequence (whole entry): T1 sequence (Q9BV86 whole entry)
# [3] = biological target: Protein arginine N-methyltransferase 1 (Rattus norvegicus) (UniProt Q63009); test: Inhibition of rat His6-tagged PRMT1 expressed in Escherichia coli BL21(DE3) assessed as enzyme residual activity at 3.3 uM using H4-21 peptide as substrate preincubated for 10 mins in presence of SAM followed by substrate addition by fluorescence assay relative to control
# Sequence of Protein arginine N-methyltransferase 1 (Rattus norvegicus) (Q63009 whole entry, looked up): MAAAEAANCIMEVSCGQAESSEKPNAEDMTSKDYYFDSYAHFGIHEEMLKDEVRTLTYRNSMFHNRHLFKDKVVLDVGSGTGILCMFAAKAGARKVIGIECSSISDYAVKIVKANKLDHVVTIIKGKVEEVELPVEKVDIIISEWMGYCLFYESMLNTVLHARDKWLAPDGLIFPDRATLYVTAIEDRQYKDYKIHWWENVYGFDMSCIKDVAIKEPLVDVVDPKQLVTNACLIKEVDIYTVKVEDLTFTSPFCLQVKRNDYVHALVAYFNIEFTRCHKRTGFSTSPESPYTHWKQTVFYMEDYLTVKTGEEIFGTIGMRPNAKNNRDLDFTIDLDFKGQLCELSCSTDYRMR
# In short: (§2)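 Selectivity panel with inhibitor at 3.3, 10, 33 or 100 μM. Enzyme activity is given as percent of control, mean of duplicate experiments (n = 2).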
# [4] = biological target: T3, Histone-lysine N-methyltransferase SETD7 (Homo sapiens) (UniProt Q8WTS6); test: (§3) Inhibition of human His-tagged SETD7 (1 to 366 residues) expressed in Escherichia coli assessed as enzyme residual activity at 33 uM using H3-21 peptide as substrate preincubated for 10 mins in presence of SAM followed by substrate addition by fluorescence assay relative to control; in short: as §2
# T3 sequence (whole entry): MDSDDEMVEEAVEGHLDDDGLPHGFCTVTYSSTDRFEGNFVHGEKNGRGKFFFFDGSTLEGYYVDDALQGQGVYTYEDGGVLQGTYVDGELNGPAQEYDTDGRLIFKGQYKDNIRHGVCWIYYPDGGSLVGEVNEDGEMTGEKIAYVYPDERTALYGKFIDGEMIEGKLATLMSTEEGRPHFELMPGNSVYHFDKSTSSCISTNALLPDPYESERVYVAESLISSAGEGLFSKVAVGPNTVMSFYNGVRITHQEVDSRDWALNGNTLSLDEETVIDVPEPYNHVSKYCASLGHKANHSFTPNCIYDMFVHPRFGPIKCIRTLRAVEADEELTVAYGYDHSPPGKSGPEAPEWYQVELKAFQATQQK
# [5] = biological target: T4, Histone-lysine N-methyltransferase EHMT2 (Homo sapiens) (UniProt Q96KQ7); test: as §3, with “G9a (913” for “SETD7 (1”, “1193” for “366”, “coli BL21-CodonPlus(DE3)-RIL” for “coli”, “100” for “33”; in short: as §2
# T4 sequence (whole entry): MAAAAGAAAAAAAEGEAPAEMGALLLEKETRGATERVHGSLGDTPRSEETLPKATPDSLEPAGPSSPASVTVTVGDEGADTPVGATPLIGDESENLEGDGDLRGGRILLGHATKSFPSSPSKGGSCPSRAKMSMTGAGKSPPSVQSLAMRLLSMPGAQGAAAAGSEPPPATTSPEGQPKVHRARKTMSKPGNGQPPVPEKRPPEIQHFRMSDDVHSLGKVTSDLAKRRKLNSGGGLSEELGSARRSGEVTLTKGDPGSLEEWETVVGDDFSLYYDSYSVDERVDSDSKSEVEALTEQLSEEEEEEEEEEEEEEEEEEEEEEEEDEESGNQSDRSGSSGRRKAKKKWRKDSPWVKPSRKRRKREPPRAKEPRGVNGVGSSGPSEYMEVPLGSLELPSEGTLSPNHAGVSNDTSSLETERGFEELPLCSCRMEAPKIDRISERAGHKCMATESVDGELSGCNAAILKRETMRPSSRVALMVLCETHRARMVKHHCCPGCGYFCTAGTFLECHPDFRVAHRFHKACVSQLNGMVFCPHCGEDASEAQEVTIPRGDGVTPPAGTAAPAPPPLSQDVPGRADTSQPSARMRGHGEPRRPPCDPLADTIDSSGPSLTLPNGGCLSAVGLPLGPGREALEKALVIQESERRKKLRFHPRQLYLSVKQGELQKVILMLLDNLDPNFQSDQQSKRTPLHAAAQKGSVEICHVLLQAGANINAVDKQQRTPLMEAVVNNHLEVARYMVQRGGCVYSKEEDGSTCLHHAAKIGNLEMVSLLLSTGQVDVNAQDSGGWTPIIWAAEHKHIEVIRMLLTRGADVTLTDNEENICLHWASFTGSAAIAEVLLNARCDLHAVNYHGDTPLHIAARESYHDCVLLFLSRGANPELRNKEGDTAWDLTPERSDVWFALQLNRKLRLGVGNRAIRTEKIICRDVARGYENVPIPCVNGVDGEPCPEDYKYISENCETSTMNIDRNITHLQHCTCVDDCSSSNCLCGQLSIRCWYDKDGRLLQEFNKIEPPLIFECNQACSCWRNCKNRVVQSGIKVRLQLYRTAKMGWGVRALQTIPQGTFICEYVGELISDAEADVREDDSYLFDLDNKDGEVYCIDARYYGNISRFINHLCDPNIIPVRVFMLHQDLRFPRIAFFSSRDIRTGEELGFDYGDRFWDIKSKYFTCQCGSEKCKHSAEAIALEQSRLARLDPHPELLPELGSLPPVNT
# [6] = Inhibition of Trypanosoma brucei N-terminal His6-tagged PRMT7 expressed in Escherichia coli BL21-CodonPlus(DE3)-RIL using H4-21 peptide as substrate preincubated for 10 mins in presence of SAM followed by substrate addition by fluorescence assay
# [7] = biological target: T3, Histone-lysine N-methyltransferase SETD7 (Homo sapiens); test: Inhibition of human His-tagged SETD7 (1 to 366 residues) expressed in Escherichia coli assessed as enzyme residual activity at 3.3 uM using H3-21 peptide as substrate preincubated for 10 mins in presence of SAM followed by substrate addition by fluorescence assay relative to control; in short: as §2
# [8] = biological target: T2, N-terminal Xaa-Pro-Lys N-methyltransferase 1 (Homo sapiens); test: (§4) Inhibition of recombinant human full-length His6-tagged NTMT1 (1 to 222 residues) expressed in Escherichia coli BL21-CodonPlus(DE3)-RIL competent cells assessed as reduction in GPKRIA di-methylation at 100 nM preincubated for 10 mins in presence of SAM followed by GPKRIA addition and measured after 20 mins by MALDI TOF-MS analysis
# In short: (§5)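 Orthogonal MALDI-MS assay that directly follows α-N-amine methylation of substrate peptide GPKRIA by NTMT1 over 20 min. Methylated peptide products were monitored by mass spectrometry.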
# [9] = biological target: T2, N-terminal Xaa-Pro-Lys N-methyltransferase 1 (Homo sapiens); test: as §1, with “cells assessed as residual enzyme activity” for “cells”, “assay relative to control” for “assay”
# In short: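 NTMT1 residual activity […] with SAM and GPKRIA at Km. Values are means of triplicate experiments (n = 3).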
# [10] = biological target: T2, N-terminal Xaa-Pro-Lys N-methyltransferase 1 (Homo sapiens); test: as §1, with “Bi-substrate inhibition of” for “Inhibition of”, “cells” for “cells at 10 uM”, “using varying levels of” for “using”, “of varying levels of” for “of”
# In short: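 Kinetic mechanism study in the SAHH-coupled fluorescence assay. IC50 curves were run at varying SAM with fixed GPKRIA, and at varying GPKRIA with fixed SAM. IC50 values were plotted against SAM or peptide concentration by linear regression.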
# [11] = biological target: Protein arginine N-methyltransferase 1 (Rattus norvegicus, UniProt Q63009); test: Inhibition of rat His6-tagged PRMT1 expressed in Escherichia coli BL21(DE3) using H4-21 peptide as substrate preincubated for 10 mins in presence of SAM followed by substrate addition by fluorescence assay
# Sequence of Protein arginine N-methyltransferase 1 (Q63009 whole entry): as the sequence (Q63009 whole entry, looked up) above
# [12] = biological target: T2, N-terminal Xaa-Pro-Lys N-methyltransferase 1 (Homo sapiens); test: as §4, with “trimethylation” for “di-methylation”; in short: as §5
# [13] = biological target: T3, Histone-lysine N-methyltransferase SETD7 (Homo sapiens); test: Inhibition of human His-tagged SETD7 (1 to 366 residues) expressed in Escherichia coli assessed as enzyme residual activity at 10 uM using H3-21 peptide as substrate preincubated for 10 mins in presence of SAM followed by substrate addition by fluorescence assay relative to control; in short: as §2
structure (smiles),measurement,setting,value
N=C(N)NCCC[C@H](NC(=O)[C@H](CCCNC(=N)N)NC(=O)[C@H](CCCNC(=N)N)NC(=O)[C@@H]1CCCN1C(=O)CNCCCN(CC[C@H](N)C(=O)O)C[C@H]1O[C@@H](n2cnc3c(N)ncnc32)[C@H](O)[C@@H]1O)C(=O)N[C@@H](CO)C(N)=O,IC50,[1],0.94 µM
"Nc1ncnc2c1ncn2C1O[C@H](CN(CCCN2CCC[C@H]2C(=O)O)CC[C@H](N)C(=O)O)[C@@H](O)[C@H]1O (single isomer, unassigned)",inhibition,[2],inactive
CC[C@H](C)[C@H](NC(=O)[C@H](CCCNC(=N)N)NC(=O)[C@H](CCCCN)NC(=O)[C@@H]1CCCN1C(=O)[C@@H]1CCCN1CCCN(CC[C@H](N)C(=O)O)C[C@H]1O[C@@H](n2cnc3c(N)ncnc32)[C@H](O)[C@@H]1O)C(=O)N[C@@H](C)C(N)=O (X1-PKRIA-NH2),Activity,[3],97%
same,Activity,[4],97%
same,Activity,[5],78%
same,IC50,[6],> 10 µM
same,Activity,[7],94%
same,inhibition,[8],Active
same,Activity,[9],14%
same,inhibition,[10],Active
same,IC50,[11],> 33 µM
same,inhibition,[12],Active
same,Activity,[13],99%
